Source: ChEMBL document CHEMBL3585281, “Antibacterial Labdane Diterpenoids from Vitex vestita” (2015)
Values after ≈ are worked out from the molar mass of the structure shown.

Assays:
Type in all cases: functional
[1] = tested on: Bacillus cereus; test: Antibacterial activity against Bacillus cereus CIP 6624 after 18 hrs by agar dilution method; conditions: CIP 6624, 18 h
Method in brief: (§1)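 Agar-dilution MIC against Gram-positive strains. Compounds in DMSO, geometric dilutions giving final 100−0.75 mg/L in Mueller Hinton agar. Strains grown 18 h at 37 °C in trypticase soy broth, diluted in sterile water, spotted by Steers inoculator (about 1000 UFC/spot). Plates incubated 18 h at 37 °C; DMSO blank; ofloxacin positive control. MIC = lowest concentration with no visible growth.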

[2] = tested on: Bacillus cereus; test: Antibacterial activity against Bacillus cereus N190 after 18 hrs by agar dilution method; conditions: N190, 18 h; method in brief: as §1
[3] = tested on: Bacillus cereus; test: Antibacterial activity against Bacillus cereus N258 after 18 hrs by agar dilution method; conditions: N258, 18 h; method in brief: as §1
[4] = tested on: Bacillus cereus; test: Antibacterial activity against Bacillus cereus N349 after 18 hrs by agar dilution method; conditions: N349, 18 h; method in brief: as §1
[5] = tested on: Bacillus spizizenii; test: Antibacterial activity against Bacillus subtilis ATCC 6633 after 18 hrs by agar dilution method; conditions: ATCC 6633, 18 h; method in brief: as §1
[6] = tested on: Corynebacterium striatum; test: Antibacterial activity against Corynebacterium striatum N840 after 18 hrs by agar dilution method; conditions: N840, 18 h; method in brief: as §1
[7] = tested on: Enterococcus avium; test: Antibacterial activity against Enterococcus avium CIP 104053 after 18 hrs by agar dilution method; conditions: CIP 104053, 18 h; method in brief: as §1
[8] = tested on: Enterococcus casseliflavus; test: Antibacterial activity against Enterococcus casseliflavus N487 after 18 hrs by agar dilution method; conditions: N487, 18 h; method in brief: as §1
[9] = tested on: Enterococcus casseliflavus; test: Antibacterial activity against Enterococcus casseliflavus CIP 103018 after 18 hrs by agar dilution method; conditions: CIP 103018, 18 h; method in brief: as §1
[10] = tested on: Enterococcus durans; test: Antibacterial activity against Enterococcus durans CIP 104999 after 18 hrs by agar dilution method; conditions: CIP 104999, 18 h; method in brief: as §1
[11] = tested on: Enterococcus faecalis; test: Antibacterial activity against Enterococcus faecalis CIP 103214 after 18 hrs by agar dilution method; conditions: CIP 103214, 18 h; method in brief: as §1
[12] = tested on: Enterococcus faecalis; test: Antibacterial activity against Enterococcus faecalis CIP 104676 after 18 hrs by agar dilution method; conditions: CIP 104676, 18 h; method in brief: as §1
[13] = tested on: Enterococcus faecalis; test: Antibacterial activity against Enterococcus faecalis N491 after 18 hrs by agar dilution method; conditions: N491, 18 h; method in brief: as §1
[14] = tested on: Enterococcus faecalis; test: Antibacterial activity against Enterococcus faecalis N518 after 18 hrs by agar dilution method; conditions: N518, 18 h; method in brief: as §1
[15] = tested on: Enterococcus faecalis; test: Antibacterial activity against Enterococcus faecalis N520 after 18 hrs by agar dilution method; conditions: N520, 18 h; method in brief: as §1
[16] = tested on: Enterococcus faecium; test: Antibacterial activity against Enterococcus faecium CIP 103014 after 18 hrs by agar dilution method; conditions: CIP 103014, 18 h; method in brief: as §1
[17] = tested on: Enterococcus faecium; test: Antibacterial activity against Enterococcus faecium CIP 107387 after 18 hrs by agar dilution method; conditions: CIP 107387, 18 h; method in brief: as §1
[18] = tested on: Enterococcus faecium; test: Antibacterial activity against Enterococcus faecium N490 after 18 hrs by agar dilution method; conditions: N490, 18 h; method in brief: as §1
[19] = tested on: Enterococcus faecium; test: Antibacterial activity against Enterococcus faecium N507 after 18 hrs by agar dilution method; conditions: N507, 18 h; method in brief: as §1
[20] = tested on: Enterococcus faecium; test: Antibacterial activity against Enterococcus faecium N733 after 18 hrs by agar dilution method; conditions: N733, 18 h; method in brief: as §1
[21] = tested on: Enterococcus faecium; test: Antibacterial activity against Enterococcus faecium N823 after 18 hrs by agar dilution method; conditions: N823, 18 h; method in brief: as §1
[22] = tested on: Enterococcus gallinarum; test: Antibacterial activity against Enterococcus gallinarum CIP 105985 after 18 hrs by agar dilution method; conditions: CIP 105985, 18 h; method in brief: as §1
[23] = tested on: Enterococcus gallinarum; test: Antibacterial activity against Enterococcus gallinarum N489 after 18 hrs by agar dilution method; conditions: N489, 18 h; method in brief: as §1
[24] = tested on: Enterococcus gallinarum; test: Antibacterial activity against Enterococcus gallinarum N492 after 18 hrs by agar dilution method; conditions: N492, 18 h; method in brief: as §1
[25] = tested on: Enterococcus hirae; test: Antibacterial activity against Enterococcus hirae CIP 5855 after 18 hrs by agar dilution method; conditions: CIP 5855, 18 h; method in brief: as §1
[26] = tested on: Listeria innocua; test: Antibacterial activity against Listeria innocua E044 after 18 hrs by agar dilution method; conditions: E044, 18 h; method in brief: as §1
[27] = tested on: Listeria monocytogenes; test: Antibacterial activity against Listeria monocytogenes CIP 103575 after 18 hrs by agar dilution method; conditions: CIP 103575, 18 h; method in brief: as §1
[28] = tested on: Listeria monocytogenes; test: Antibacterial activity against Listeria monocytogenes N783 after 18 hrs by agar dilution method; conditions: N783, 18 h; method in brief: as §1
[29] = tested on: Listeria monocytogenes; test: Antibacterial activity against Listeria monocytogenes N836 after 18 hrs by agar dilution method; conditions: N836, 18 h; method in brief: as §1
[30] = tested on: Listeria monocytogenes; test: Antibacterial activity against Listeria monocytogenes N851 after 18 hrs by agar dilution method; conditions: N851, 18 h; method in brief: as §1
[31] = tested on: Staphylococcus aureus; test: Antibacterial activity against Staphylococcus aureus ATCC 25923 after 18 hrs by agar dilution method; conditions: ATCC 25923, 18 h; method in brief: as §1
[32] = tested on: Staphylococcus aureus; test: Antibacterial activity against Staphylococcus aureus ATCC 9144 oxford after 18 hrs by agar dilution method; method in brief: as §1
[33] = tested on: Staphylococcus aureus; test: Antibacterial activity against Staphylococcus aureus CIP 483 after 18 hrs by agar dilution method; conditions: CIP 483, 18 h; method in brief: as §1
[34] = tested on: Staphylococcus aureus; test: Antibacterial activity against Staphylococcus aureus CIP 53154 after 18 hrs by agar dilution method; conditions: CIP 53154, 18 h; method in brief: as §1
[35] = tested on: Staphylococcus aureus; test: Antibacterial activity against Staphylococcus aureus CIP 53156 after 18 hrs by agar dilution method; conditions: CIP 53156, 18 h; method in brief: as §1
[36] = tested on: Staphylococcus aureus; test: Antibacterial activity against Staphylococcus aureus CIP 5710 after 18 hrs by agar dilution method; conditions: CIP 5710, 18 h; method in brief: as §1
[37] = tested on: Staphylococcus aureus; test: Antibacterial activity against Staphylococcus aureus CIP 7625 after 18 hrs by agar dilution method; conditions: CIP 7625, 18 h; method in brief: as §1
[38] = tested on: Staphylococcus aureus; test: Antibacterial activity against Staphylococcus aureus CRBIP 2121 after 18 hrs by agar dilution method; conditions: CRBIP 2121, 18 h; method in brief: as §1
[39] = tested on: Staphylococcus epidermidis; test: Antibacterial activity against Staphylococcus epidermidis CIP 53124 after 18 hrs by agar dilution method; conditions: CIP 53124, 18 h; method in brief: as §1
[40] = tested on: Staphylococcus haemolyticus; test: Antibacterial activity against Staphylococcus haemolyticus CIP 8156 after 18 hrs by agar dilution method; conditions: CIP 8156, 18 h; method in brief: as §1
[41] = tested on: Staphylococcus intermedius; test: Antibacterial activity against Staphylococcus intermedius N987 after 18 hrs by agar dilution method; conditions: N987, 18 h; method in brief: as §1
[42] = tested on: Staphylococcus lugdunensis; test: Antibacterial activity against Staphylococcus lugdunensis ATCC 43809 after 18 hrs by agar dilution method; conditions: ATCC 43809, 18 h; method in brief: as §1
[43] = tested on: Staphylococcus saprophyticus; test: Antibacterial activity against Staphylococcus saprophyticus CIP 76125 after 18 hrs by agar dilution method; conditions: CIP 76125, 18 h; method in brief: as §1
[44] = tested on: Staphylococcus saprophyticus; test: Antibacterial activity against Staphylococcus saprophyticus E260 after 18 hrs by agar dilution method; conditions: E260, 18 h; method in brief: as §1
[45] = tested on: Mammaliicoccus sciuri; test: Antibacterial activity against Staphylococcus sciuri N993 after 18 hrs by agar dilution method; conditions: N993, 18 h; method in brief: as §1
[46] = tested on: Streptococcus agalactiae; test: Antibacterial activity against Streptococcus agalactiae CIP 103227 after 18 hrs by agar dilution method; conditions: ATCC 13813, 18 h; method in brief: as §1
[47] = tested on: MRC5; test: Cytotoxicity against human MRC5 cells assessed as growth inhibition at 10^-5 M after 72 hrs by MTS assay relative to control; conditions: MRC5, 72 h, read-out: GI
Method in brief: (§2)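 Cells from ATCC; HCT-116 grown in RPMI 1640 and MRC5 in DMEM, each with 10% FCS and 1% glutamine, 37 °C, 5% CO2. Seeded at 2.5 × 10^3 cells/well, cultured 24 h, then exposed to compounds at 1 and 10 μM final for 72 h. MTS read-out, absorbance 490 nm; percent index from treated/control OD490 × 100, three experiments.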

[48] = tested on: MRC5; test: Cytotoxicity against human MRC5 cells assessed as growth inhibition at 10^-6 M after 72 hrs by MTS assay relative to control; conditions: MRC5, 72 h, read-out: GI; method in brief: as §2
[49] = tested on: HCT-116; test: Cytotoxicity against human HCT116 cells assessed as growth inhibition at 10^-5 M after 72 hrs by MTS assay relative to control; conditions: HCT-116, 72 h, read-out: GI; method in brief: as §2
[50] = tested on: HCT-116; test: Cytotoxicity against human HCT116 cells assessed as growth inhibition at 10^-6 M after 72 hrs by MTS assay relative to control; conditions: HCT-116, 72 h, read-out: GI; method in brief: as §2

## C=C1CC[C@H]2C(C)(C)CCC[C@]2(C)[C@H]1C[C@@H](O)C1=CC(=O)OC1O (stereo not given in full)
[1]
  MIC: 12 µM (≈ 4.01 µg/mL)
[2]
  MIC: 6 µM (≈ 2.01 µg/mL)
[3]
  MIC: 6 µM (≈ 2.01 µg/mL)
[4]
  MIC: 6 µM (≈ 2.01 µg/mL)
[5]
  MIC: 6 µM (≈ 2.01 µg/mL)
[6]
  MIC: 24 µM (≈ 8.03 µg/mL)
[7]
  MIC: 48 µM (≈ 16.1 µg/mL)
[8]
  MIC: 96 µM (≈ 32.1 µg/mL)
[9]
  MIC: 96 µM (≈ 32.1 µg/mL)
[10]
  MIC: 24 µM (≈ 8.03 µg/mL)
[11]
  MIC: 96 µM (≈ 32.1 µg/mL)
[12]
  MIC: 24 µM (≈ 8.03 µg/mL)
[13]
  MIC: 24 µM (≈ 8.03 µg/mL)
[14]
  MIC: 96 µM (≈ 32.1 µg/mL)
[15]
  MIC: 48 µM (≈ 16.1 µg/mL)
[16]
  MIC: 96 µM (≈ 32.1 µg/mL)
[17]
  MIC: 96 µM (≈ 32.1 µg/mL)
[18]
  MIC: 48 µM (≈ 16.1 µg/mL)
[19]
  MIC: 96 µM (≈ 32.1 µg/mL)
[20]
  MIC: 96 µM (≈ 32.1 µg/mL)
[21]
  MIC: 96 µM (≈ 32.1 µg/mL)
[22]
  MIC: 96 µM (≈ 32.1 µg/mL)
[23]
  MIC: 24 µM (≈ 8.03 µg/mL)
[24]
  MIC: 48 µM (≈ 16.1 µg/mL)
[25]
  MIC: 96 µM (≈ 32.1 µg/mL)
[26]
  MIC: 48 µM (≈ 16.1 µg/mL)
[27]
  MIC: 24 µM (≈ 8.03 µg/mL)
[28]
  MIC: 48 µM (≈ 16.1 µg/mL)
[29]
  MIC: 24 µM (≈ 8.03 µg/mL)
[30]
  MIC: 48 µM (≈ 16.1 µg/mL)
[31]
  MIC: 24 µM (≈ 8.03 µg/mL)
[32]
  MIC: 24 µM (≈ 8.03 µg/mL)
[33]
  MIC: 12 µM (≈ 4.01 µg/mL)
[34]
  MIC: 24 µM (≈ 8.03 µg/mL)
[35]
  MIC: 12 µM (≈ 4.01 µg/mL)
[36]
  MIC: 24 µM (≈ 8.03 µg/mL)
[37]
  MIC: 24 µM (≈ 8.03 µg/mL)
[38]
  MIC: 12 µM (≈ 4.01 µg/mL)
[39]
  MIC: 12 µM (≈ 4.01 µg/mL)
[40]
  MIC: 6 µM (≈ 2.01 µg/mL)
[41]
  MIC: 12 µM (≈ 4.01 µg/mL)
[42]
  MIC: 24 µM (≈ 8.03 µg/mL)
[43]
  MIC: 24 µM (≈ 8.03 µg/mL)
[44]
  MIC: 24 µM (≈ 8.03 µg/mL)
[45]
  MIC: 48 µM (≈ 16.1 µg/mL)
[46]
  MIC: 12 µM (≈ 4.01 µg/mL)
[47]
  inhibition of growth at 10 µM: 95%
[48]
  inhibition of growth at 1 µM: 22%
[49]
  inhibition of growth at 10 µM: 87%
[50]
  inhibition of growth at 1 µM: 0%
